Mdm2-MdmX inh: disrupts the human Mdm2-MdmX interaction; SaOS-2 split-luciferase Mdm2/MdmX complementation, luminescence; 330,000 tested, 3% active; O15151+Q00987; inhibition, % at 8 µM;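 active means inhibition of at least 50% at 8 µM in the primary screen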
Target sequence (O15151 whole entry, looked up): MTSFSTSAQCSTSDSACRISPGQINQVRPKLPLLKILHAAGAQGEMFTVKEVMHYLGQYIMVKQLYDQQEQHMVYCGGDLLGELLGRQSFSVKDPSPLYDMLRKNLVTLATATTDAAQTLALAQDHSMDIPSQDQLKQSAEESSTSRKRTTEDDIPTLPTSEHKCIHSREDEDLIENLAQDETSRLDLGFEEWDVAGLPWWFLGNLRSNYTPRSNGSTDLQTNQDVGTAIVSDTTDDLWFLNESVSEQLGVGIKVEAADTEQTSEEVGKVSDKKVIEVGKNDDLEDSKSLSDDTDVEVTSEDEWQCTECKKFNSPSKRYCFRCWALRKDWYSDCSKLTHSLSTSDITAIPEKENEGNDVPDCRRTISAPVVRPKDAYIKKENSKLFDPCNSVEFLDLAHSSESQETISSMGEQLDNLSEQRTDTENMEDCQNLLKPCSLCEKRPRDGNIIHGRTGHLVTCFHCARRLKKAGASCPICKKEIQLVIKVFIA
Target sequence (Q00987 whole entry, looked up): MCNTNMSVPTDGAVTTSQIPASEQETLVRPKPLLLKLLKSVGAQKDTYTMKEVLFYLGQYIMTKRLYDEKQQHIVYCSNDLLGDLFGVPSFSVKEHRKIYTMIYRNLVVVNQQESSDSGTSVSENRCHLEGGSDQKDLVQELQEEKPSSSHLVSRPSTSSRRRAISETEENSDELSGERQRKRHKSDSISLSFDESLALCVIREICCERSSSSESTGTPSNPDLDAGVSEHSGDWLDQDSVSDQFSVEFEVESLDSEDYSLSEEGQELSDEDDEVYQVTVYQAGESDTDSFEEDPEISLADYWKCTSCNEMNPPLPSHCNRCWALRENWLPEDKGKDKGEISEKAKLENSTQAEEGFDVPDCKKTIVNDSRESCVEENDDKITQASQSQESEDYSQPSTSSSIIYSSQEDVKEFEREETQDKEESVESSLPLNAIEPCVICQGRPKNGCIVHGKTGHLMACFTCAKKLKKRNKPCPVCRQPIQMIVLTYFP
SKKanGAS inh: SKKanGAS growth inhibition | AID 1662 | inhibition, % at 7.5 µM | 300,000 tested, 1.3% active | S. pyogenes SKKanGAS, kanamycin growth, BacTiter-Glo, 6 h;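 active means mean replicate score, as percent of positive control median, at least 50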;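 further: strain carries kanamycin resistance gene driven by streptokinase promoter and grows in 40 µg/ml kanamycin; loss of luminescence reflects streptokinase promoter inhibition or plain growth inhibition; 0% = median of DMSO wells and 100% = positive control at its reference dose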
L major viab: Leishmania major promastigote growth inhibition; inhibition, % at 10 µM; 200,000 tested, 9% active; Leishmania major promastigotes, resazurin fluorescence viability; in the data active means inhibition above about 50%;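 further: promastigotes grown with compound for 44 hours at 28 °C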
CSC inhib: cancer stem cell inhibition | cancer stem cell-like cells viability, luminescence | 300,000 tested, 1.1% active | AID 2717 | inhibition, % at 7.5 µM; in the data active means inhibition above about 75%; tested in HMLE shEcad cells
T cruzi inh: blocks replication of Trypanosoma cruzi; T. cruzi beta-gal in NIH3T3, luminescence, 90 h; inhibition, % (no concentration beside the values); 300,000 tested, 1.4% active;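 active means mean inhibition across valid replicates above about 55%, limit read from the data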;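 further: signal also drops with host cell toxicity which is not excluded here; 0% = plate median of DMSO wells and 100% = zero luminescence signal; higher percent means less beta-gal luminescence so fewer parasites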
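Assay system: NIH/3T3 fibroblasts plus reporter T. cruzi. Amount: NIH/3T3 cells, 5,000 per well. Buffer or medium: DMEM, 2% fetal bovine serum. Doses: compound pinned at 50 nL/well, DMSO. Schedule: ≥90 h infection period, 3 h prior cell attachment. Signal: luminescent β-galactosidase signal after 60 min lysis. Read-out: parasite load inhibition, %.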
Beta apoptosis: beta cell apoptosis inhibition. protection from apoptosis, % (concentration not given with the values). INS-1E cytokine-induced death, ATP luminescence, 48 h; percent of positive-control rescue, neutral wells zero. 300,000 tested, 0.8% active;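 active means Every replicate reaches about 75%, or at least half do and their mean reaches it too, limit read from the data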;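 further: 0% = cytokine-treated negative control wells and 100% = positive control rescue; higher means more ATP so stronger rescue from cytokine killing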
* hit, by the source's call; ? = inconclusive; nt = no result given. Compounds with a hit are over-represented: about 9.4% of the library has one in this group of screens.

SMILES	Mdm2-MdmX inh	SKKanGAS inh	L major viab	CSC inhib	T cruzi inh	Beta apoptosis
Cc1ccc2cc(S(=O)(=O)NCCCN3CCOCC3)ccc2c1	12	4	93*	-8	19	nt
COc1ccc(C2C(C#N)=C(N)Oc3cc4c(cc32)OCO4)cc1 (stereo not given)	25	4	96*	27	-9	-6
COc1cccc(CN(Cc2cccnc2)S(=O)(=O)c2ccc(-n3cnnn3)c(C)c2)c1OC	8	4	98*	-8	?	-5
CCN(CC(=O)Nc1ccc(OC)cc1)CC(=O)Nc1cccc(C#N)c1	4	-2	nt	-3	-12	-1
Cc1cccn2c(=O)c(C(=O)NCCCN3CC(C)CC(C)C3)c(O)nc12 (stereo not given)	15	-8	nt	-4	-6	2
O=C(NCCCN1CCOCC1)c1ccc(N2CCOCC2)c([N+](=O)[O-])c1	8	nt	nt	-15	9	1
CC(C)c1cc(C(=O)N2CCCC(CCC(=O)NCc3ccccc3F)C2)n(C)n1 (stereo not given)	-15	-8	3	-30	8	23
CCCCNCCOCCSc1ccc(Cl)cc1	21	0	99*	16	38	-2
Cc1ccc(C2=CC(C)(c3ccc(C)cc3)Nc3nc(C(F)(F)F)nn32)cc1 (stereo not given)	40	16	39	30	23	8
CC1(C)C2CC=C(/C=N/NC(=O)c3ccc(O)cc3)C1C2 (stereo not given)	11	-6	94*	-3	-7	-1
COCCN(C(=O)CSc1nnc(-c2ccccc2F)n1C)c1c(N)n(Cc2ccccc2)c(=O)[nH]c1=O	29	-2	-6	nt	-18	-5
O=C(Cn1c(=O)oc2cc(S(=O)(=O)N3CCCC3)ccc21)NC1CCCc2ccccc21 (stereo not given)	6	-2	100*	4	-6	6
CCOc1cc(/C=N/Nc2nc(N3CCCCC3)nc(N3CCCCC3)n2)ccc1OC(=O)c1ccco1	-14	9	58*	-29	24	-4
O=C(Nc1ccc(Cl)cc1)N1CCCN(c2ccc(C(F)(F)F)cc2[N+](=O)[O-])CC1	13	16	nt	83*	21	-3
Cc1ccccc1NC(=O)CN1C(=S)NC(C)(C)CC1C (stereo not given)	6	-3	53*	nt	-7	-5
COc1cc(NC(=O)C23CC4CC(C2)CC(n2cnc([N+](=O)[O-])n2)(C4)C3)cc(OC)c1	26	-1	76*	2	34	2
COc1ccc(/C=N/Nc2nc3ccccc3[nH]2)cc1OC	-13	3	99*	4	-18	21
CCOc1ccc(NC(=S)Nc2ccc(OCC)cc2)cc1	-7	3	-4	nt	20	-3
Cc1cccnc1Sc1c([N+](=O)[O-])ncn1C	17	5	-4	-18	-14	-2
Clc1ccc(CN2C3=NCCCN3c3ccccc32)c(Cl)c1	25	-3	nt	-11	20	7
CCc1nnc(NC(=O)CCC(=O)NCCc2ccc(OC)c(OC)c2)s1	4	-2	61*	6	-3	-3
O=C(O)c1ccccc1NS(=O)(=O)c1ccc2ccccc2c1	-90	-2	nt	-12	-10	-4
N#C/C(=C\c1c(Cl)cccc1Cl)c1nn(-c2ccccc2)c(-n2cccc2)c1C#N	-8	6	nt	64	59*	26
O=C(N/N=C/c1c[nH]c2ccccc12)c1cc(-c2ccccc2)n[nH]1	28	7	79*	21	7	4
Cn1c(CCN2CCN(c3ccccn3)CC2)nc2cc(NS(=O)(=O)c3ccccc3)ccc21	23	0	nt	7	3	3
SMILES	Mdm2-MdmX inh	SKKanGAS inh	L major viab	CSC inhib	T cruzi inh	Beta apoptosis
O=c1c(Cl)c(N2CCN(S(=O)(=O)c3ccc(F)cc3)CC2)cnn1-c1cccc(Cl)c1	26	-3	98*	-15	37	20
COCCN=C1Sc2nc3cc(C)c(C)cc3cc2CN1Cc1cccs1	-29	4	nt	20	45	-4
CC(C)Cc1nnc(NC(=O)c2cccc(S(=O)(=O)N3CCOCC3)c2)s1	-20	nt	nt	-11	nt	-7
CCCCCCSc1cc(-c2nc3ccc(C)cn3c2NCc2ccccc2)ccc1OC	23	39	nt	-7	37	117*
COc1ccc(-c2nnc(NC(=O)c3cc(Cl)ccc3Cl)o2)cc1	26	86*	42	22	8	7
C=C(C)Cn1c(=O)c2c(nc3n2CC(C)CN3Cc2ccccc2)n(C)c1=O (stereo not given)	11	0	nt	12	21	-1
O=C(Nc1ccc2c(c1)OCO2)C1Cc2ccccc2CN1S(=O)(=O)c1cccs1 (stereo not given)	-18	1	99*	-5	11	-1
O=C(NNc1ccc(Cl)cc1)c1cccs1	20	-4	nt	96*	nt	-8
COc1ccc(CNc2ccc(Cl)cc2)cc1Cn1ccnc1	-15	19	nt	66	59*	6
CN(CC(=O)Nc1ccccc1Cl)C(=O)COC(=O)c1cc(S(=O)(=O)N(C)C)ccc1N1CCCC1	13	-7	nt	-8	9	nt
Cc1cc(C)n(CC(=O)N/N=C/c2ccc([N+](=O)[O-])s2)n1	17	2	99*	-6	59*	-15
C/C(=N\NC(=O)c1cc(-c2ccc(C)s2)nc2ccccc12)c1cccnc1	17	-1	nt	9	18	-2
Cc1cc(NC(=S)Nc2ccccc2)ccc1Br	9	8	97*	-4	14	2
CCCOc1ccc(OCCOCCNCc2ccccc2)cc1	17	2	98*	4	?	-6
Cc1ccccc1NC(=S)N1CCN(Cc2ccc3c(c2)OCO3)CC1	21	-3	24	-16	13	-7
O=C(CCc1ccc(S(=O)(=O)NCCc2ccccc2)cc1)N1CCN(Cc2ccc3c(c2)OCO3)CC1	22	-5	78*	-3	40	nt
Oc1cc(Nc2ccncc2)cc2cccnc12	38	nt	nt	nt	nt	-2
COc1ccc(C(=O)CSc2nnc(-c3ccco3)c(-c3ccco3)n2)cc1	nt	-3	99*	nt	15	nt
CC1CCN(CCOc2cc(Cl)ccc2Cl)CC1	-2	-7	85*	6	-21	-5
Cc1ccc(S(=O)(=O)N2CCCCC2)cc1NC(=O)Cc1c[nH]c2ccccc12	22	5	19	0	7	2
